Compounds with a hit are over-represented: about 2.2% of the library has one in this group of screens.
NadD inh: NadD (S. aureus) enzyme inhibition; purified NadD enzyme, colorimetric absorbance read-out; inhibition, % at 20 µM; 360,000 tested, 0.78% active; AID 602399; in the data active = inhibition above about 26%
rCAG binder: binds r(CAG) RNA repeats. inhibition, % at 3 µM. r(CAG) RNA repeat, TO-PRO-1 dye displacement fluorescence. 370,000 tested, 1.3% active;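 active = inhibition above the plate cutoff, the mean of all test compounds on that plate plus 3 SD, cut at about 35% in these data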;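 also: 0% = DMSO alone and 100% = 100 µM mitoxantrone as full dye displacement; higher means more dye released from RNA so lower well fluorescence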
ARFGAP1 inh: rat ARFGAP1 inhibition | Q62848 | Arfgap1-stimulated ARF1 GTP hydrolysis, GDP FP detection | inhibition, % at 16.5 µM | 360,000 tested, 0.26% active | AID 651572;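 active = inhibition above a per-plate limit, mean inhibition of low control wells plus 3 SD, cut at about 25% in these data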;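 also: 0% = DMSO wells with enzyme and 100% = wells lacking Arfgap1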
Target sequence (Q62848 1-136 limits assumed): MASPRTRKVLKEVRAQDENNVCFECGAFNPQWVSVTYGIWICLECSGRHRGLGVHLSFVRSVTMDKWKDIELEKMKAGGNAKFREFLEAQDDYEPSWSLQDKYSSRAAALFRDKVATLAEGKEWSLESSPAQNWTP
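Assay system: Rat Arfgap1 GAP domain (His6, aa 1-136), purified enzyme | Buffer or medium: HEPES 25 mM pH 7.5, NaCl 150 mM, MgCl2, DTT | Schedule: GTP hydrolysis reaction 2 h at 25 °C | Signal: FP of antibody-bound GDP Alexa 633 tracer, ex 620/em 688 nm | Measure: Percent inhibition of Arfgap1-stimulated GTP hydrolysis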
ASAP1 inh: blocks human ASAP1-stimulated Arf1 GTP hydrolysis; Q9ULH1; GDP FP detection; inhibition, % at 16.5 µM; 360,000 tested, 0.19% active; in the data active = inhibition above about 25%;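 also: 0% = vehicle with enzyme and substrate and 100% = no enzyme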
Target sequence (Q9ULH1 325-724 limits assumed): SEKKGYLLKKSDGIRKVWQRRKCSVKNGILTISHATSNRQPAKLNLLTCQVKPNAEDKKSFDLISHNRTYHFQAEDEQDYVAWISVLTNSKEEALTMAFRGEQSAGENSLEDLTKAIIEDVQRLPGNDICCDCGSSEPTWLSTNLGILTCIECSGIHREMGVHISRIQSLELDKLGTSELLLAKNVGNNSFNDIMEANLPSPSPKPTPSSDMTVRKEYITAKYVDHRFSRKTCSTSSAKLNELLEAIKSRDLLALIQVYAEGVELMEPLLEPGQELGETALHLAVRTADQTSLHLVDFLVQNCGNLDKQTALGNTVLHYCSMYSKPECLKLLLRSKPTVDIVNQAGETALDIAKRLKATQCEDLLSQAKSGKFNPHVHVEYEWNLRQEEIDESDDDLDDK
rCAG binder conf: r(CAG) RNA repeat binding, confirmation; TO-PRO-1 dye displacement fluorescence; shares compounds with rCAG binder; inhibition, % at 3 µM; AID 652065; 4,300 tested, 70% active;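 active = inhibition above a per-plate cutoff, the mean inhibition of sample wells plus 3 SD, cut at about 35% in these data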;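 also: loss of TO-PRO-1 fluorescence as compound displaces dye from 1x1 AA loop RNA; 0% = DMSO only wells and 100% = 100 µM mitoxantrone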
DNA CAG counter: counter-screen for rCAG RNA binders: DNA CAG dye complex inhibitors; shares compounds with rCAG binder; d(CAG) DNA oligo TO-PRO-1 dye displacement, fluorescence; inhibition, % at 3 µM; 4,300 tested, 94% active;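 active = inhibition above its plate's cutoff, the mean test-well inhibition plus 3 SD, cut at about 4.8% in these data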;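 also: 0% = DNA dye mix with DMSO and 100% = 100 µM mitoxantrone; hits displace the dye from DNA and so lower well fluorescence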
* marks the source's active call; other numbers are inactive results; . = no result given.

SMILES	NadD inh	rCAG binder	ARFGAP1 inh	ASAP1 inh	rCAG binder conf	DNA CAG counter
O=C(CCCSc1ccc(Cl)cc1)Nc1cc(S(=O)(=O)N2CCOCC2)ccc1O	14	40*	2	-10	49*	16*
Cc1cc(NS(=O)(=O)c2ccc(NC(=O)C(c3ccccc3)c3ccccc3)cc2)no1	-2	59*	-6	-11	47*	18*
CC(=C\c1ccccc1)/C=C1/SC(=S)N(CCCC(=O)O)C1=O	5	37*	-1	-9	49*	15*
O=C(O)CCCCCN1C(=O)/C(=C/c2cn(-c3ccccc3)nc2-c2cccs2)SC1=S	31*	57*	8	-14	69*	39*
COc1ccc(C(=O)/C=C/c2cccc(OCc3ccccc3)c2)cc1CSCC(=O)O	18	60*	-15	-4	83*	44*
Cc1ccc(C(=O)Nc2cccc(S(=O)(=O)N3CCCC3)c2)o1	-5	6	1	0	.	.
CCOC(=O)N1CCC2(CC1)C(C#N)=C(N)Oc1c2c(C)nn1-c1cccc(Cl)c1	10	36*	-1	-8	31	16*
S=c1[nH]nc(-c2cc(-c3ccccc3)n[nH]2)n1/N=C/C=C/c1ccco1	16	41*	10	7	51*	24*
COc1ccc(C(=O)NCCSCc2ccccc2Cl)cc1OC	-10	80*	-18	-5	3	0
Cc1ccc(OC2CCN(C(=O)[C@H]3O[C@@H](n4ccc(=O)[nH]c4=O)[C@H](O)[C@@H]3O)CC2)cc1	-4	1	2	5	.	.
COc1cc(Cl)c(C)cc1NC(=O)c1ccc2c(SCC(=O)O)c3c(nc2c1)CCCC3	12	15	-9	2	.	.
COc1ccc(CN2C[C@]3(C=C4CCCCC4n4c(=O)n(-c5ccccc5)c(=O)n43)N(C(=O)OCc3ccccc3)C2=NC(=O)c2ccccc2)c(OC)c1 (stereo partly drawn)	.	12	.	.	.	.
CN(C)CCN1CCN(C2CN(CCc3ccccc3)S(=O)(=O)C2)CC1 (stereo not drawn)	-4	2	-3	-6	.	.
COc1cc(/C=N/NC(=O)c2ccc(F)cc2)ccc1OC(=O)c1ccco1	-5	0	-8	10	.	.
Cc1ccc(-n2c(O)c(/C=N/NC(=O)C3COc4ccccc4O3)c3ccccc3c2=O)cc1 (stereo not drawn)	23	82*	-1	3	75*	38*
COc1ccc(NC(=S)N(Cc2ccc(Cl)cc2)Cc2ccc(C(=O)O)cc2)cc1Cl	10	59*	4	2	60*	21*
COc1ccc(/C=C2\CC3(OC(=O)c4ccco4)CCCN2C3)cc1 (stereo not drawn)	.	2	.	.	.	.
COc1ccc(-n2c(NC(=O)c3ccco3)c(C#N)c3nc4ccccc4nc32)cc1	6	53*	-5	2	43*	13*
CCOc1ccc(-c2ccc(NS(=O)(=O)c3cc([N+](=O)[O-])c(C)c([N+](=O)[O-])c3)cc2)nn1	12	68*	7	0	44*	14*
Cc1cc(NS(=O)(=O)c2ccc(NC(=O)c3cc(-c4ccccc4Cl)nc4ccccc34)cc2)no1	19	75*	-5	1	72*	39*
CC(=O)OCCNc1cc(N2CCN(C)CC2)c2noc3c2c1C(=O)c1ccccc1-3	25	7	-10	-10	.	.
NC(=O)c1ccccc1NS(=O)(=O)c1ccccc1	-1	1	-9	-6	.	.
COc1cccc(C(c2c(C)[nH]n(-c3ccccc3)c2=O)c2c(C)[nH]n(-c3ccccc3)c2=O)c1O	14	38*	6	-5	33	12*
O=C(O)c1cccc(Nc2nc3ccccc3nc2NS(=O)(=O)c2ccccc2)c1	4	36*	-12	-3	39*	12*
COc1cc(/C=N/N=C2/NC(=O)C(CC(=O)O)S2)ccc1OCc1ccc(Cl)cc1 (stereo not drawn)	17	54*	8	8	38*	10*
SMILES	NadD inh	rCAG binder	ARFGAP1 inh	ASAP1 inh	rCAG binder conf	DNA CAG counter
CCCn1nc(C(=O)Nc2cccc(C(=O)OC)c2)c2ccccc2c1=O	-5	0	0	-5	.	.
C/C(=N\NC(=O)c1nnn(-c2nonc2N)c1CSc1ccc(C)cc1)c1cccnc1	2	3	-12	5	.	.
O=C(O)CCn1cc(/C=C/C(=O)c2ccc(Cl)cc2)c(-c2ccc(Br)cc2)n1	-1	59*	7	3	84*	49*
COc1ccc(C=CC(=O)c2ccc(OCc3ccccc3)c(OC)c2)cc1OC	-2	11	20	7	.	.
Cc1ccc(-n2c(SCC(=O)Nc3ccc(S(=O)(=O)Nc4cc(C)nc(C)n4)cc3)nnc2-c2ccc(C(C)(C)C)cc2)cc1	.	44*	.	.	42*	16*
Cc1cc(C)c(S(=O)(=O)Nc2nnc(CC(C)C)s2)c(C)c1	4	49*	8	4	33	8.4*
COc1ccc(Br)cc1/C=C(\C(=O)O)c1ccc(S(=O)(=O)N2CCCC2)s1	5	52*	-5	7	47*	14*
CC(C)N1C(=O)c2ccccc2NC(=O)C1C(=O)NCc1ccccc1 (stereo not drawn)	.	0	-3	-6	.	.
O=C(C=Cc1ccco1)c1ccc2ccccc2c1	19	38*	4	-2	16	10*
O=C(O)C(c1ccccc1)N1C(=O)/C(=C\c2ccc(-c3ccccc3Cl)o2)SC1=S (stereo not drawn)	22	45*	-8	-22	87*	63*
CC(c1ccccc1)N1C(=O)c2ccc(C(=O)NCc3cccnc3)cc2C1=O (stereo not drawn)	1	-7	-1	24	.	.
O=C(Cc1ccc(NC(=O)C2CCCN(C(=O)c3ccccc3)C2)cc1)Nc1cccc(C(=O)N2CCCCC2)c1 (stereo not drawn)	.	6	-8	6	.	.
Cc1nc(SCc2nc3ccccc3[nH]2)c2oc3ccccc3c2n1	6	9	-5	5	.	.
NC(=S)NN=C1CSSC1	7	.	.	.	.	.
CCOC(=O)C1CCCN(c2nc3ccccc3nc2NS(=O)(=O)c2ccc(C)cc2)C1 (stereo not drawn)	-4	62*	-2	-4	58*	15*
COC(=O)C1=C(C)N(Cc2ccccc2C(F)(F)F)C(=NCc2ccccc2C(F)(F)F)NC1c1cccc(F)c1 (stereo not drawn)	.	2	9	-6	.	.
O=C(O)CC(Cc1ccc(Cl)cc1)C(=O)Nc1cc(Cl)ccc1Cl (stereo not drawn)	4	40*	-5	8	27	4
Cc1cc(C)c(S(=O)(=O)Nc2nnc(C3CCCCC3)s2)c(C)c1	9	72*	-10	-21	59*	25*
CCOC(=O)c1c(NC(=O)C2C3C=CC(C3)C2C(=O)O)sc2c1CC(C)CC2 (stereo not drawn)	10	48*	-2	-11	54*	14*

Bioassay records: PubChem, several laboratories
